Values after ≈ are worked out from the molar mass of the structure shown. Counter-ions that a name gives are not always drawn. Active and inactive are the calls of the source. The calls are words filed in the database; no cut-off is given here.
Legend:
HCT-116 = assay: Cytotoxicity against human HCT-116 cells assessed as cell growth inhibition upto 10 uM measured after 48 hrs by […] reagent based assay; assay type: functional
In short: (§1)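 Counterscreen viability assay in HCT116 colorectal cancer cells and IMR90 normal lung fibroblasts, run alongside DNMDP-sensitive lines.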

[1] = Inhibition of PDE in human HeLa cells; assay type: cell-based
IMR-90 = assay: Cytotoxicity against human IMR-90 cells assessed as cell growth inhibition upto 10 uM measured after 48 hrs by […] reagent based assay; assay type: functional; in short: as §1
[2] = target: 3',5'-cyclic-AMP phosphodiesterase 4B (Homo sapiens) (UniProt Q07343); assay: Inhibition of PDE4B (unknown origin) by 3H-cAMP scintillation proximity assay
[3] = target: cGMP-specific 3',5'-cyclic phosphodiesterase (Homo sapiens) (UniProt O76074); assay: Inhibition of PDE5 (unknown origin) by 3H-cAMP scintillation proximity assay
[4] = target: Phosphodiesterase 6 (Homo sapiens) (UniProt Q13956+P18545+P35913+O43924+P16499+P51160); assay: Inhibition of PDE6 (unknown origin) by 3H-cAMP scintillation proximity assay; assay type: protein assay
[5] = Toxicity in NMRI nude mouse assessed as tolerance at 10 mg/kg, po administered twice daily for 44 days; assay type: organism-based; conditions: in vivo, 1056 h, time 44 day
In short: (§2)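 Female NMRI nude mice carrying subcutaneous SK-MEL-3 xenografts, given the compound orally at 10 or 20 mg/kg twice daily, or 50 mg/kg once daily. Tolerance judged by body weight loss (>10% critical) and toxicities.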

[6] = Toxicity in NMRI nude mouse assessed as tolerance at 20 mg/kg, po administered twice daily for 44 days; assay type: organism-based; conditions: in vivo, 1056 h, time 44 day; in short: as §2
[7] = Toxicity in NMRI nude mouse assessed as tolerance at 50 mg/kg, po administered once daily for 44 days; assay type: organism-based; conditions: in vivo, 1056 h, time 44 day; in short: as §2
SK-MEL3 [8] = assay: Antitumor activity against human SK-MEL3 cells xenografted in NMRI nude mouse assessed as tumor weight by measuring tumor to control ratio at 50 mg/kg, po administered once daily for 44 days; assay type: functional; conditions: time 44 day
In short: (§3)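 SK-MEL-3 melanoma cells inoculated subcutaneously into female NMRI nude mice. Oral dosing at 10 or 20 mg/kg twice daily, or 50 mg/kg once daily, with vehicle controls. Tumor area and tumor weight expressed relative to vehicle as T/C_rel.area and T/C_weight.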

SK-MEL3 [9] = assay: Antitumor activity against human SK-MEL3 cells xenografted in NMRI nude mouse assessed as tumor growth inhibition by measuring tumor to control ratio at 50 mg/kg, po administered once daily for 44 days; assay type: functional; conditions: time 44 day; in short: as §3
SK-MEL3 [10] = assay: Antitumor activity against human SK-MEL3 cells xenografted in NMRI nude mouse assessed as tumor growth inhibition at 50 mg/kg, po administered once daily for 44 days; assay type: functional, organism-based; conditions: time 44.0 day; in short: as §3
SK-MEL3 [11] = assay: Antitumor activity against human SK-MEL3 cells xenografted in NMRI nude mouse assessed as tumor growth inhibition at 20 mg/kg, po administered twice daily for 44 days; assay type: functional, organism-based; conditions: time 44.0 day; in short: as §3
SK-MEL3 [12] = assay: Antitumor activity against human SK-MEL3 cells xenografted in NMRI nude mouse assessed as tumor growth inhibition at 10 mg/kg, po administered twice daily for 44 days; assay type: functional, organism-based; conditions: time 44.0 day; in short: as §3
[13] = target: Voltage-gated inwardly rectifying potassium channel KCNH2 (Homo sapiens, UniProt Q12809); assay: Binding affinity to hERG (unknown origin); assay type: toxicity
[14] = Efflux ratio of permeability in human Caco-2 cells; assay type: ADME, cell-based
In short: (§4)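 Caco2 monolayer permeability measured in the apical-to-basolateral and basolateral-to-apical directions, in nm/s. Efflux ratio calculated as B-A over A-B.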

[15] = Permeability across basolateral to apical side in human Caco-2 cells; assay type: ADME, cell-based; conditions: read-out: permeability; in short: as §4
[16] = Permeability across apical to basolateral side in human Caco-2 cells; assay type: ADME, cell-based; conditions: read-out: permeability; in short: as §4
[17] = Solubility of the compound; assay type: physicochemical
SK-MEL3 [18] = assay: Cytotoxicity against human SK-MEL3 cells assessed as cell growth inhibition upto 10 uM measured after 48 hrs by […] reagent based assay; assay type: functional; conditions: SK-MEL3, 48 h
Cytochrome P450 2D6 = Cytochrome P450 2D6 (Homo sapiens, UniProt P10635); assay: Inhibition of CYP2D6 (unknown origin); assay type: ADME
In short: (§5)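 CYP450 inhibition panel covering CYP1A2, 2C8, 2C9, 2D6 and 3A4, with compound tested at high concentrations.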

Cytochrome P450 3A4 = Cytochrome P450 3A4 (Homo sapiens, UniProt P08684); assay: Inhibition of CYP3A4 (unknown origin); assay type: ADME; in short: as §5
Cytochrome P450 2C9 = Cytochrome P450 2C9 (Homo sapiens, UniProt P11712); assay: Inhibition of CYP2C9 (unknown origin); assay type: ADME; in short: as §5
Cytochrome P450 1A2 = Cytochrome P450 1A2 (Homo sapiens, UniProt P05177); assay: Inhibition of CYP1A2 (unknown origin); assay type: ADME; in short: as §5
Cytochrome P450 2C8 = Cytochrome P450 2C8 (Homo sapiens, UniProt P10632); assay: Inhibition of CYP2C8 (unknown origin); assay type: ADME; in short: as §5
[19] = target: High affinity cGMP-specific 3',5'-cyclic phosphodiesterase 9A (Homo sapiens) (UniProt O76083); assay: Inhibition of PDE9A (unknown origin) by 3H-cAMP scintillation proximity assay
[20] = target: 3',5'-cyclic-AMP phosphodiesterase 7B (Homo sapiens) (UniProt Q9NP56); assay: Inhibition of PDE7B (unknown origin) by 3H-cAMP scintillation proximity assay
[21] = target: High affinity cAMP-specific and IBMX-insensitive 3',5'-cyclic phosphodiesterase 8A (Homo sapiens) (UniProt O60658); assay: Inhibition of PDE8A (unknown origin) by 3H-cAMP scintillation proximity assay
Homo sapiens = organism: Homo sapiens; assay: Inhibition of PDE1 (unknown origin) by 3H-cAMP scintillation proximity assay
[22] = target: cGMP-dependent 3',5'-cyclic phosphodiesterase (Homo sapiens) (UniProt O00408); assay: Inhibition of PDE2A (unknown origin) by 3H-cAMP scintillation proximity assay
HeLa = assay: Cytotoxicity against human HeLa cells assessed as cell growth inhibition measured after 48 hrs by […] reagent based assay; assay type: functional
[23] = target: cGMP-inhibited 3',5'-cyclic phosphodiesterase 3A (Homo sapiens, UniProt Q14432); assay: Inhibition of human N-terminal His-GST-tagged recombinant PDE3A (669-end residues) using fluorescent labelled cAMP as substrate
[24] = Selectivity ratio, ratio of IC50 for human PDE3A to EC50 for cytotoxicity against human HeLa cells
[25] = Selectivity ratio, ratio of IC50 for human PDE3B to EC50 for cytotoxicity against human HeLa cells
[26] = target: Ribonuclease SLFN12 (Homo sapiens) (UniProt Q8IYM2); assay: Stabilization of PDE3A/V5-epitope tagged SLFN12 interaction in human HeLa cells at 10 uM incubated for 8 hrs by immunoblotting analysis; assay type: cell-based
In short: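 HeLa cells transfected with a plasmid expressing V5-tagged SLFN12, then exposed to 10 µM compound for 8 h. Lysates immunoprecipitated with anti-PDE3A antibody for endogenous PDE3A. Co-precipitated SLFN12-V5 detected by immunoblot with anti-V5 antibody.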

A549 = assay: Cytotoxicity against human A549 cells assessed as cell growth inhibition upto 10 uM measured after 3 days by […] reagent based assay; conditions: time 72.0 hrs

3',5'-cyclic-AMP phosphodiesterase 4B (Homo sapiens), sequence (Q07343 whole entry): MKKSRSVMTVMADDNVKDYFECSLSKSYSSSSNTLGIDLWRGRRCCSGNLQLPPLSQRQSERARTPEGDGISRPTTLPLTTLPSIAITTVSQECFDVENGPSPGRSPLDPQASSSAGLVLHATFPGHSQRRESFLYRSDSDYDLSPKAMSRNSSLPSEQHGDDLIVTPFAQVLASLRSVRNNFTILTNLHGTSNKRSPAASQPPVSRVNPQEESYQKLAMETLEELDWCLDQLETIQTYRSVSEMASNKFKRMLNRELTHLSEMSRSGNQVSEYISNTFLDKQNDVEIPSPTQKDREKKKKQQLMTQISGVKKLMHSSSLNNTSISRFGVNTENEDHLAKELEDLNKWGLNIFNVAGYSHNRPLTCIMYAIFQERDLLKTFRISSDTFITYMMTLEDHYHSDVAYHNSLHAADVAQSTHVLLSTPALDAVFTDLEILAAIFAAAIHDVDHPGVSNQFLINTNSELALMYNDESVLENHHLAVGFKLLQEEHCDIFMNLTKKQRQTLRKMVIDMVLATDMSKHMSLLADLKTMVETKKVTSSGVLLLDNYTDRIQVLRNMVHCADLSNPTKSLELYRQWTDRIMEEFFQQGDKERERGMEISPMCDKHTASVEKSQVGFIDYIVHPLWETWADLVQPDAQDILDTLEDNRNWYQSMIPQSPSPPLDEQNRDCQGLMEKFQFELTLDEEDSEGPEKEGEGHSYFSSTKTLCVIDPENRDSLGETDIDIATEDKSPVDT
High affinity cGMP-specific 3',5'-cyclic phosphodiesterase 9A (Homo sapiens), sequence (O76083 whole entry): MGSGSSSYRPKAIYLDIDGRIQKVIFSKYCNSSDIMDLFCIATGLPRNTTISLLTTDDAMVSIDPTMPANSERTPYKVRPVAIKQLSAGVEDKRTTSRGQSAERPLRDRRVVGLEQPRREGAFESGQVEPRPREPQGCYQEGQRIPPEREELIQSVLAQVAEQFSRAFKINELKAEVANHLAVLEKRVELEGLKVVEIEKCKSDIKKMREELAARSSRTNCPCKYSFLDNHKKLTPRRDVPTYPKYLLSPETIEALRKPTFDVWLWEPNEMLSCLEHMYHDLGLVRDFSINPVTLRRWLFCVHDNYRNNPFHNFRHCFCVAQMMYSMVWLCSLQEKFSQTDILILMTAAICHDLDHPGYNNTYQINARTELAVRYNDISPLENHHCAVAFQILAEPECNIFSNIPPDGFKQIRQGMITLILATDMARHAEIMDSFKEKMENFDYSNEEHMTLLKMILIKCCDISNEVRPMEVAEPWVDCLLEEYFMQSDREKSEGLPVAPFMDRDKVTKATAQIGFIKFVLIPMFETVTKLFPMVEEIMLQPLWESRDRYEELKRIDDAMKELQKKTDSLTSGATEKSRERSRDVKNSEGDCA
cGMP-dependent 3',5'-cyclic phosphodiesterase (Homo sapiens), sequence (O00408 whole entry): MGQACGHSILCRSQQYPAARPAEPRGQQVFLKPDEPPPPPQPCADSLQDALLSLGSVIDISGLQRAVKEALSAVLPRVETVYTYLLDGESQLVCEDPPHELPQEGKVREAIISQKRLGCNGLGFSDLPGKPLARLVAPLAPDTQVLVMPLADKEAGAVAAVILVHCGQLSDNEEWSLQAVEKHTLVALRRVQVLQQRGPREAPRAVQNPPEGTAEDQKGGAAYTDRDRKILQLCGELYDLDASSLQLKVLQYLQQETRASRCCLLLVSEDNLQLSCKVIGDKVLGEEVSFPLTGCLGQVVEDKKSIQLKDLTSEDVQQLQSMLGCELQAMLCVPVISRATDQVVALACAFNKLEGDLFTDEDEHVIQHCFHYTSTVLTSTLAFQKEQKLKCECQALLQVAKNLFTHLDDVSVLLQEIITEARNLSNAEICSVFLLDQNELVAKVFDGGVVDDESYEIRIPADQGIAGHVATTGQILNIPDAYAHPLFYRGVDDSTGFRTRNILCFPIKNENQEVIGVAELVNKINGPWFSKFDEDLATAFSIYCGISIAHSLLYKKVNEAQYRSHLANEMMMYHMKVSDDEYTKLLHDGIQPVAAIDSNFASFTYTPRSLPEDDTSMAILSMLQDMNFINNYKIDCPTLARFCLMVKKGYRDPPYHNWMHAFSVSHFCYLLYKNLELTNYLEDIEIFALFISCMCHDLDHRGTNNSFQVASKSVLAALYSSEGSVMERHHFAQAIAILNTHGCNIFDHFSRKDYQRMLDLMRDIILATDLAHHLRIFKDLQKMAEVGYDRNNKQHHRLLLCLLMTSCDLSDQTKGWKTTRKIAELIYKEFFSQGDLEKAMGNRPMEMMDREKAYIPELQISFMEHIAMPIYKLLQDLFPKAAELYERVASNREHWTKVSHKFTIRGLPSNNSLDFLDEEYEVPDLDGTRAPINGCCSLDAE
Cytochrome P450 2C8, sequence (P10632 whole entry): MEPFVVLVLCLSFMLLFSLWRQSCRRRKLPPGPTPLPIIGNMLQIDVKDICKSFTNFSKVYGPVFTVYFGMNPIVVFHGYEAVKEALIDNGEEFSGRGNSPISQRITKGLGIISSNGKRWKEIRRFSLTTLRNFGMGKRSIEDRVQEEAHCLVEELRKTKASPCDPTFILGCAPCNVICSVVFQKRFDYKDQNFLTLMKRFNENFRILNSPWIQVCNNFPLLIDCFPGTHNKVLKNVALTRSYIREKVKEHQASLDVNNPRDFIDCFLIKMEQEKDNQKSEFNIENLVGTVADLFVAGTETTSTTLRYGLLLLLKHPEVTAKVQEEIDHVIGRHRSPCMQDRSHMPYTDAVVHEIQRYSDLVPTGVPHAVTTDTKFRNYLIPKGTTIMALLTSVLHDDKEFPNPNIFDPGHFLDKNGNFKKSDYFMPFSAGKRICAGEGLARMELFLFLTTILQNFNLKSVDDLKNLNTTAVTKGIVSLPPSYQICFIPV
High affinity cAMP-specific and IBMX-insensitive 3',5'-cyclic phosphodiesterase 8A (Homo sapiens), sequence (O60658 whole entry): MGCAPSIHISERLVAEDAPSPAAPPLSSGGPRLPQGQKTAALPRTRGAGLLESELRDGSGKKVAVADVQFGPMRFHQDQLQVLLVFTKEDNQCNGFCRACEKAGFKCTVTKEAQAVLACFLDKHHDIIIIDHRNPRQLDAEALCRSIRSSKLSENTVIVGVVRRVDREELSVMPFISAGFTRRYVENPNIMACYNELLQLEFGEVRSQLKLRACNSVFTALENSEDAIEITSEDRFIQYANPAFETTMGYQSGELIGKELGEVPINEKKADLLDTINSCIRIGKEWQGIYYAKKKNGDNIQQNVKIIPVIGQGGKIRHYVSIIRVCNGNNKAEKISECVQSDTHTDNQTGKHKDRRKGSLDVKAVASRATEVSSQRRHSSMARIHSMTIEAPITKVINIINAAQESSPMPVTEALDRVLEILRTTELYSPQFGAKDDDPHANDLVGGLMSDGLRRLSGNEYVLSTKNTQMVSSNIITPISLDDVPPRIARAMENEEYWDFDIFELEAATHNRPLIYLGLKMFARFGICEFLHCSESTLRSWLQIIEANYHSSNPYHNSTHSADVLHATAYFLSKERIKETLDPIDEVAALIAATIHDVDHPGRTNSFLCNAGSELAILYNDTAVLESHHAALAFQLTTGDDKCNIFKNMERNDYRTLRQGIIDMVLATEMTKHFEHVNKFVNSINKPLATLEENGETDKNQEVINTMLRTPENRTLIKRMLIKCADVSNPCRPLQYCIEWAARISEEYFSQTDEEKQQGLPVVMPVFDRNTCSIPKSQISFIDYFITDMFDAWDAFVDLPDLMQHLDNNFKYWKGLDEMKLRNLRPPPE
Voltage-gated inwardly rectifying potassium channel KCNH2, sequence (Q12809 whole entry): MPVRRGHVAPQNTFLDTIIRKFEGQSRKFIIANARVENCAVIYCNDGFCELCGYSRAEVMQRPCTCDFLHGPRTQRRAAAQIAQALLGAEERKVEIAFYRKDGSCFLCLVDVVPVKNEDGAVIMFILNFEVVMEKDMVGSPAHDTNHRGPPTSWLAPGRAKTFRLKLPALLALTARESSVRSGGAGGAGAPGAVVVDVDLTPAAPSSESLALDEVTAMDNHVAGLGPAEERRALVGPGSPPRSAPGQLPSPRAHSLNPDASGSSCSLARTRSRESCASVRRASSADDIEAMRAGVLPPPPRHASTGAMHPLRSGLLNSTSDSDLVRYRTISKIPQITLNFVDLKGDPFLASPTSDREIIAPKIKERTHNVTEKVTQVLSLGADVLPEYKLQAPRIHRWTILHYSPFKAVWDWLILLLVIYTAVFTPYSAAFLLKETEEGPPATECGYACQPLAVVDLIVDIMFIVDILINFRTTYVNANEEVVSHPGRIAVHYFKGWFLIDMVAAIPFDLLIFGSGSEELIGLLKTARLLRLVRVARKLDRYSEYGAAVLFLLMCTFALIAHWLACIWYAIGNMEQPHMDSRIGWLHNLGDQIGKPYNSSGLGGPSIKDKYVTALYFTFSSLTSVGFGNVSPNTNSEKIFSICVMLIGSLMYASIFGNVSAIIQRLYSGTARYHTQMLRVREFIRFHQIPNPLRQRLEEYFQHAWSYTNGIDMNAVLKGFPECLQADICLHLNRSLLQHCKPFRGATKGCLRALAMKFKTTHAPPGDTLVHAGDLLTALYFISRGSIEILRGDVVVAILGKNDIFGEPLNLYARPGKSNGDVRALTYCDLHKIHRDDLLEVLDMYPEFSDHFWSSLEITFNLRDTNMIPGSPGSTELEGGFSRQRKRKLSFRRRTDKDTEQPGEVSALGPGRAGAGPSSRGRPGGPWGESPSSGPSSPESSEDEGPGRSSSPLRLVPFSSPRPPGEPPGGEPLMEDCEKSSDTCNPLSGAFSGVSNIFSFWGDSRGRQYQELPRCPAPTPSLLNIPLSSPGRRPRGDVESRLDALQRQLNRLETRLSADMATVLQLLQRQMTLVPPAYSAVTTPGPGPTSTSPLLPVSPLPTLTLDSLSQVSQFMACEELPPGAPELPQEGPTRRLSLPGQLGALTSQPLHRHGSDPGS

COc1cc2c(cc1OC)-c1c/c(=N\c3c(C)cc(C)cc3C)n(C)c(=O)n1CC2 [TREQUINSIN HYDROCHLORIDE]
Activity (HCT-116): inactive | IC50 [1]: 0.25 nM | Activity (IMR-90): inactive

C[C@@H]1CC(=O)NN=C1c1ccc(N2CCOCC2)c(F)c1
inhibition [2]: inactive | inhibition [3]: inactive | inhibition [4]: inactive | Activity [5]: Non-Toxic | Activity [6]: Non-Toxic | Activity [7]: Non-Toxic | T/C (SK-MEL3 [8]): 0.16 | T/C (SK-MEL3 [9]): 0.09 | TGI (SK-MEL3 [10]): Active | TGI (SK-MEL3 [11]): Active | TGI (SK-MEL3 [12]): Active | Activity [13]: Not Active | efflux ratio [14]: 0.71 | Papp B→A [15]: 19.8 ×10⁻⁶ cm/s | Papp A→B [16]: 27.9 ×10⁻⁶ cm/s | solubility [17]: 1000 µM (≈ 291 µg/mL) | EC50 (SK-MEL3 [18]): 1.3 nM | inhibition (INH) (Cytochrome P450 2D6): Not Active | inhibition (INH) (Cytochrome P450 3A4): Not Active | inhibition (INH) (Cytochrome P450 2C9): Not Active | inhibition (INH) (Cytochrome P450 1A2): Not Active | inhibition (INH) (Cytochrome P450 2C8): Not Active | inhibition [19]: inactive | inhibition [20]: inactive | inhibition [21]: inactive | inhibition (Homo sapiens): inactive | inhibition [22]: inactive | Activity (HCT-116): inactive | EC50 (HeLa): 1.6 nM | Activity (IMR-90): inactive | IC50 [23]: 10 nM | Ratio IC50/EC50 [24]: 2.4 | Ratio IC50/EC50 [25]: 2.4 | Activity [26]: Active | Activity (A549): inactive
